Assays:
Format in all cases: functional
HOP-62 [1] = assay: Growth inhibition of human HOP62 cells
Procedure, shortened: (§1)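 NCI DTP 60-cell-line screen, second stage: five-dose testing across the human tumour panel. GI₅₀ taken as the concentration needed to inhibit cell growth by 50% in each cell line.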

SNB-75 = assay: Growth inhibition of human SNB75 cells assessed as cell growth at 10 uM relative to untreated control; conditions: read-out: Activity
Procedure, shortened: (§2)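 This is the first stage of the NCI DTP 60-human-tumour-cell-line screen, covering nine tissue types. Cells receive a single dose of the test compound, and the output is reported as mean growth %.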

MDA-MB-435 [2] = assay: Growth inhibition of human MDA-MB-435 cells
Procedure, shortened: (§3)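 Part of the NCI DTP 60-cell-line panel. After the single-dose stage, cells were tested at five doses. Read-out is the GI50, the concentration giving 50% inhibition of cell growth, derived for each cell line.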

OVCAR-5 = assay: Growth inhibition of human OVCAR5 cells assessed as cell growth at 10 uM relative to untreated control; conditions: read-out: Activity
Procedure, shortened: (§4)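 First stage of the NCI DTP 60 human tumour cell-line screen. Cells were exposed to a single dose of 10 µM. Output is reported as growth % relative to control.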

LOX IMVI = assay: Growth inhibition of human LOXIMVI cells assessed as cell growth at 10 uM relative to untreated control; conditions: read-out: Activity
Procedure, shortened: (§5)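 NCI DTP 60-cell-line screen, first stage: a single 10 µM dose of compound given to the human tumour panel. Result reported as percent growth relative to control, on a mean growth graph.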

EKVX = assay: Growth inhibition of human EKVX cells assessed as cell growth at 10 uM relative to untreated control; conditions: read-out: Activity; procedure, shortened: as §5
M14 = assay: Growth inhibition of human M14 cells; procedure, shortened: as §1
HCT-116 = assay: Growth inhibition of human HCT116 cells assessed as cell growth at 10 uM relative to untreated control; conditions: read-out: Activity; procedure, shortened: as §5
OVCAR-8 = assay: Growth inhibition of human OVCAR8 cells assessed as cell growth at 10 uM relative to untreated control; conditions: read-out: Activity; procedure, shortened: as §4
HOP-92 = assay: Growth inhibition of human HOP92 cells; procedure, shortened: as §1
PC-3 [3] = assay: Growth inhibition of human PC3 cells; procedure, shortened: as §3
KM12 [4] = assay: Growth inhibition of human KM12 cells assessed as cell growth at 10 uM relative to untreated control; conditions: read-out: Activity; procedure, shortened: as §5
SK-MEL-28 [5] = assay: Growth inhibition of human SK-MEL-28 cells; procedure, shortened: as §3
HT-29 = assay: Growth inhibition of human HT-29 cells; procedure, shortened: as §1
COLO 205 [6] = assay: Growth inhibition of human COLO205 cells; procedure, shortened: as §1
[7] = Growth inhibition of human RPMI8266 cells; procedure, shortened: as §3
SK-MEL-28 [8] = assay: Growth inhibition of human SK-MEL-28 cells assessed as cell growth at 10 uM relative to untreated control; conditions: read-out: Activity; procedure, shortened: as §4
NCI-H522 = assay: Growth inhibition of human NCI-H522 cells assessed as cell growth at 10 uM relative to untreated control; conditions: read-out: Activity; procedure, shortened: as §4
[9] = Growth inhibition of human Hs 578T cells assessed as cell growth at 10 uM relative to untreated control; conditions: read-out: Activity; procedure, shortened: as §5
NCI-H226 = assay: Growth inhibition of human NCI-H226 cells; procedure, shortened: as §3
SK-MEL-2 = assay: Growth inhibition of human SK-MEL-2 cells assessed as cell growth at 10 uM relative to untreated control; conditions: read-out: Activity; procedure, shortened: as §4
SF-268 = assay: Growth inhibition of human SF268 cells; procedure, shortened: as §3
PC-3 [10] = assay: Growth inhibition of human PC3 cells assessed as cell growth at 10 uM relative to untreated control; conditions: read-out: Activity; procedure, shortened: as §4
SN12C [11] = assay: Growth inhibition of human SN12C cells
Procedure, shortened: (§6)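 This is the second, five-dose stage of the NCI DTP 60-cell-line screen. GI50 is the concentration that inhibits cell growth by 50%, derived for each cell line.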

HCC 2998 = assay: Growth inhibition of human HCC2998 cells assessed as cell growth at 10 uM relative to untreated control; conditions: read-out: Activity; procedure, shortened: as §5
CAKI-1 = assay: Growth inhibition of human Caki1 cells; procedure, shortened: as §1
NCI-H23 = assay: Growth inhibition of human NCI-H23 cells; procedure, shortened: as §3
ACHN [12] = assay: Growth inhibition of human ACHN cells assessed as cell growth at 10 uM relative to untreated control; conditions: read-out: Activity; procedure, shortened: as §5
UACC-257 = assay: Growth inhibition of human UACC257 cells; procedure, shortened: as §6
COLO 205 [13] = assay: Growth inhibition of human COLO205 cells assessed as cell growth at 10 uM relative to untreated control; conditions: read-out: Activity; procedure, shortened: as §5
TK-10 = assay: Growth inhibition of human TK10 cells assessed as cell growth at 10 uM relative to untreated control; conditions: read-out: Activity; procedure, shortened: as §2
SF-539 = assay: Growth inhibition of human SF539 cells; procedure, shortened: as §3
SN12C [14] = assay: Growth inhibition of human SN12C cells assessed as cell growth at 10 uM relative to untreated control; conditions: read-out: Activity; procedure, shortened: as §2
NCI-H322M = assay: Growth inhibition of human NCI-H322M cells assessed as cell growth at 10 uM relative to untreated control; conditions: read-out: Activity; procedure, shortened: as §4
HOP-62 [15] = assay: Growth inhibition of human HOP62 cells assessed as cell growth at 10 uM relative to untreated control; conditions: read-out: Activity; procedure, shortened: as §5
DU-145 = assay: Growth inhibition of human DU145 cells; procedure, shortened: as §1
UACC-62 = assay: Growth inhibition of human UACC62 cells; procedure, shortened: as §6
BT-549 [16] = assay: Growth inhibition of human BT549 cells assessed as cell growth at 10 uM relative to untreated control; conditions: read-out: Activity; procedure, shortened: as §5
HL-60(TB) = assay: Growth inhibition of human HL-60(TB) cells
Procedure, shortened: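 NCI DTP NCI-60 screen, second stage: five-dose testing across 60 human tumour cell lines from nine tissue types. GI50 is the concentration that inhibits cell growth by 50%, obtained for each cell line.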

MOLT-4 = assay: Growth inhibition of human MOLT4 cells; procedure, shortened: as §3
MDA-MB-231 = assay: Growth inhibition of human MDA-MB-231 cells; procedure, shortened: as §3
KM12 [17] = assay: Growth inhibition of human KM12 cells; procedure, shortened: as §1
SK-OV-3 = assay: Growth inhibition of human SKOV3 cells; procedure, shortened: as §3
786-0 = assay: Growth inhibition of human 786-0 cells; procedure, shortened: as §1
K562 = assay: Growth inhibition of human K562 cells assessed as cell growth at 10 uM relative to untreated control; conditions: read-out: Activity; procedure, shortened: as §5
ACHN [18] = assay: Growth inhibition of human ACHN cells; procedure, shortened: as §1
SF-295 = assay: Growth inhibition of human SF295 cells; procedure, shortened: as §3
OVCAR-3 = assay: Growth inhibition of human OVCAR3 cells; procedure, shortened: as §3
UO-31 = assay: Growth inhibition of human UO31 cells assessed as cell growth at 10 uM relative to untreated control; conditions: read-out: Activity; procedure, shortened: as §2
U-251 = assay: Growth inhibition of human U251 cells assessed as cell growth at 10 uM relative to untreated control; conditions: read-out: Activity; procedure, shortened: as §2
SNB-19 = assay: Growth inhibition of human SNB19 cells; procedure, shortened: as §6
MDA-MB-435 [19] = assay: Growth inhibition of human MDA-MB-435 cells assessed as cell growth at 10 uM relative to untreated control; conditions: read-out: Activity; procedure, shortened: as §4
BT-549 [20] = assay: Growth inhibition of human BT549 cells; procedure, shortened: as §1
NCI-H460 = assay: Growth inhibition of human NCI-H460 cells; procedure, shortened: as §3

`N=C1c2nc3n(c2C(=O)c2nc4n(c21)CCCC4)CCCC3` showed a GI50 (HOP-62 [1]) of 2450 nM, a growth at 10 µM (SNB-75) of -97% and a GI50 (MDA-MB-435 [2]) of 245 nM. The growth at 10 µM (OVCAR-5) was -57.8%, the growth at 10 µM (LOX IMVI) was -68% and the growth at 10 µM (EKVX) was 95.6%. It also gave a GI50 (M14) of 1780 nM, a growth at 10 µM (HCT-116) of 65.8% and a growth at 10 µM (OVCAR-8) of 91.5%. For the same compound, the GI50 (HOP-92) was 43700 nM, the GI50 (PC-3 [3]) was 100000 nM and the growth at 10 µM (KM12 [4]) was 66.7%. The GI50 (SK-MEL-28 [5]) was 2090 nM, the GI50 (HT-29) was 2750 nM and the GI50 (COLO 205 [6]) was 1860 nM. The GI50 [7] was 25700 nM, the growth at 10 µM (SK-MEL-28 [8]) was -67.2% and the growth at 10 µM (NCI-H522) was 10.5%. It also gave a growth at 10 µM [9] of -28.6%, a GI50 (NCI-H226) of 1740 nM and a growth at 10 µM (SK-MEL-2) of 82.7%. For the same compound, the GI50 (SF-268) was 8510 nM, the growth at 10 µM (PC-3 [10]) was 90.5% and the GI50 (SN12C [11]) was 1700 nM. It also gave a growth at 10 µM (HCC 2998) of 87.3%, a GI50 (CAKI-1) of 15500 nM and a GI50 (NCI-H23) of 1380 nM. For the same compound, the growth at 10 µM (ACHN [12]) was 69.4%, the GI50 (UACC-257) was 1950 nM and the growth at 10 µM (COLO 205 [13]) was -88.6%. For the same compound, the growth at 10 µM (TK-10) was 128%, the GI50 (SF-539) was 2570 nM and the growth at 10 µM (SN12C [14]) was -86.1%. For the same compound, the growth at 10 µM (NCI-H322M) was 27.7%, the growth at 10 µM (HOP-62 [15]) was 52.3% and the GI50 (DU-145) was 1410 nM. It also gave a GI50 (UACC-62) of 1740 nM, a growth at 10 µM (BT-549 [16]) of -37.2% and a GI50 (HL-60(TB)) of 23400 nM. For the same compound, the GI50 (MOLT-4) was 38900 nM, the GI50 (MDA-MB-231) was 39800 nM and the GI50 (KM12 [17]) was 13200 nM. The GI50 (SK-OV-3) was 33100 nM, the GI50 (786-0) was 44700 nM and the growth at 10 µM (K562) was 81.4%. It also gave a GI50 (ACHN [18]) of 30900 nM, a GI50 (SF-295) of 1740 nM and a GI50 (OVCAR-3) of 20400 nM. It also gave a growth at 10 µM (UO-31) of 46.9%, a growth at 10 µM (U-251) of 50.6% and a GI50 (SNB-19) of 2570 nM. For the same compound, the growth at 10 µM (MDA-MB-435 [19]) was -82.5%, the GI50 (BT-549 [20]) was 2040 nM and the GI50 (NCI-H460) was 1620 nM.

`O=C1c2nc3n(c2C(=O)c2nc4n(c21)CCCC4)CCCC3` gave a growth at 10 µM (SNB-75) of 97%, a growth at 10 µM (OVCAR-5) of 110% and a growth at 10 µM (LOX IMVI) of 96.1%. For the same compound, the growth at 10 µM (EKVX) was 99.9%, the growth at 10 µM (HCT-116) was 96.8% and the growth at 10 µM (OVCAR-8) was 103%. It also gave a growth at 10 µM (KM12 [4]) of 92.1%, a growth at 10 µM (SK-MEL-28 [8]) of 118% and a growth at 10 µM (NCI-H522) of 92.3%. It also gave a growth at 10 µM [9] of 102%, a growth at 10 µM (SK-MEL-2) of 108% and a growth at 10 µM (PC-3 [10]) of 102%. The growth at 10 µM (HCC 2998) was 88.3%, the growth at 10 µM (ACHN [12]) was 99% and the growth at 10 µM (COLO 205 [13]) was 116%. The growth at 10 µM (TK-10) was 100%, the growth at 10 µM (SN12C [14]) was 99.6% and the growth at 10 µM (NCI-H322M) was 106%. For the same compound, the growth at 10 µM (HOP-62 [15]) was 112%, the growth at 10 µM (K562) was 107% and the growth at 10 µM (UO-31) was 90.9%. The growth at 10 µM (U-251) was 97.5% and the growth at 10 µM (MDA-MB-435 [19]) was 105%.

— ChEMBL document CHEMBL2021842, “COMPARE analysis of the toxicity of an iminoquinone derivative of the imidazo[5,4-f]benzimidazoles with NAD(P)H:quinone oxidoreductase 1 (NQO1) activity and computational docking of quinones as NQO1 substrates” (Bioorg Med Chem, 2012)
